Results taken from paper PMC5417336 (Journal of immunology (Baltimore, Md. : 1950), 2017).
In brackets after ≈: the same amount, converted by molar mass. Entries after “also recorded” stand apart in the source; their conditions may differ. Where two headings read alike, the source gives them in different places.

Legend:
C3b [1] = biological target: T1, C3b (Homo sapiens, UniProt P01024); test: Label-enhanced SPR; format: binding; details: read-out: KD for C3b, LE-SPR, B23-C5; 1:1 Langmuir kinetic model
How it was run: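 C5 was dialysed into PBS pH 7.4 (2 h, RT), labelled 1 h in the dark with 5-fold molar excess NHS-B23 dye, then dialysed into HBS overnight at 4°C. A two-fold concentration series ran over oriented biotin-C3b (5,160 RU) at 10 μl min−1 with 1 min association and 1 min dissociation. An unlabelled injection at the top concentration weighted dip width and position to give epigrams (eRU). KD from a 1:1 Langmuir kinetic fit.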

C5/C3b interaction = C5/C3b interaction (Homo sapiens, UniProt P01024); test: LE-SPR competition assay B23-C5/C3b; format: binding
How it was run: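 B23-C5 (250 nM) was co-injected over oriented biotin-C3b (4,460 RU) with competitor: unlabelled C5 (250 nM), TRX-4W9A (12 μM) or compstatin peptide (65 μM) in HBS-T. Runs with small molecules used buffer with 5% (v/v) DMSO. A parallel competitor-only injection served for epigram calculation. Residual binding was the mean eRU over 10 s before injection stop, relative to B23-C5 alone or DMSO vehicle. Each run was done 2–4 times.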

C3b [2] = biological target: T1, C3b; format: binding; details: read-out: KD for C3b, conventional SPR, C5; 1:1 Langmuir kinetic model
How it was run: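 Biotinylated C3b was captured on a NeutrAvidin-coupled sensor chip (6,560 RU surface for C5). Native C5 in HBST ran as a two-fold concentration series: 2 min injection, 3 min dissociation, 30 μl min−1, no regeneration. KD came from a 1:1 Langmuir kinetic fit of reference-corrected sensorgrams.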

[3] = system: C5a production (C5 cleavage); test: C5a capture ELISA of CP ELISA reactions; format: biochemical, human; details: fixed 500 μM cmp-5, serum 0–4% (v/v); DMSO control 1.55% (v/v)
How it was run: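 Completed CP ELISA reactions (IgM-coated plates, CP buffer, 1 h at 37°C; fixed 500 μM test compound or DMSO vehicle, serum 0–4% (v/v)) were diluted 2-fold onto plates coated overnight at room temperature with 1 μg ml−1 anti-C5a neoepitope mAb. Incubation 1 h at RT with rocking. Detection used rabbit anti-human C5a (1/200, 1 h RT), then goat anti-rabbit-HRP (1/5000, 1 h) and TMB, read at 450 nm. Signals normalised to the mean vehicle control as 100%.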

[4] = system: classical pathway (CP) complement activation, MAC deposition; test: CP-specific complement ELISA, MAC deposition; format: biochemical, human
How it was run: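 Plates carry 3 μg ml−1 human IgM, blocked with BSA/Tween-20. Test compound (250 μM, or 0–625 μM series; 2.5% DMSO) is mixed with 1% normal human serum in HEPES pH 7.3 buffer with 2 mM CaCl2, 0.5 mM MgCl2 and gelatin. Serum-titration arm: fixed 500 μM compound or DMSO vehicle, serum 0–4% (v/v). Incubated 1 h at 37°C. Read-out: anti-MAC aE11 (1/300). Normalised to vehicle mean as 100%.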

[5] = system: C3b deposition (classical pathway); test: CP ELISA, C3b deposition; format: biochemical, human; details: concentrations up to 625 μM, 1% (v/v) serum
How it was run: (§1)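 Wells coated overnight with 3 μg ml−1 human IgM in carbonate pH 9.6, then blocked with BSA/Tween-20 in PBS. Test compound (250 μM single concentration, or series up to 625 μM; 2.5% DMSO) is added to 1% (v/v) normal human serum in HEPES pH 7.3, gelatin, NaCl, 2 mM CaCl2, 0.5 mM MgCl2. Incubated 1 h at 37°C. Detection: anti-C3b WM1 or anti-C4b C4-1 (1/300). Normalised to mean vehicle as 100%.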

[6] = system: C4b deposition (classical pathway); test: CP ELISA, C4b deposition; format: biochemical, human; details: concentrations up to 625 μM, 1% (v/v) serum
How it was run: as §1

compstatin/C3b binding = compstatin/C3b binding (Homo sapiens, UniProt P01024); test: LE-SPR competition assay B23-TRX-4W9A; details: 500 μM compound, 500 nM B23-TRX-4W9A vs 5% DMSO
How it was run: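 B23-labelled TRX-4W9A (500 nM) was co-injected with 500 μM test compound, 5% (v/v) DMSO vehicle, or 65 μM compstatin peptide (positive control) over oriented biotin-C3b (3,800 and 3,100 RU surfaces). Running buffer contained 5% DMSO, and competitor-only injections served for epigram calculation. Residual binding was the mean eRU over 10 s before injection stop, relative to DMSO control. Each compound was tested on at least two independent C3b surfaces.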

[7] = system: alternative pathway (AP) complement activation, MAC deposition; test: AP-specific complement ELISA, MAC deposition; format: biochemical, human; details: 250 μM, 20% (v/v) serum
How it was run: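 Wells coated overnight with 25 μg ml−1 Salmonella typhosa LPS in 100 mM carbonate pH 9.6, then blocked 1 h at 37°C with PBS/1% BSA/0.05% Tween-20. Test compound (250 μM final, 2.5% DMSO) is mixed with 20% (v/v) normal human serum in HEPES pH 7.5, gelatin, NaCl, 5 mM MgCl2, 5 mM EGTA. Incubated 1 h at 37°C. MAC detected with anti-C5b-9 aE11 (1/300). Signal expressed against mean vehicle as 100%.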

[8] = Compound solubility in CP ELISA assay buffer; format: physicochemical; details: aqueous buffer
[9] = biological target: T2, site-specifically biotinylated C3b (human, UniProt P01024 23-667; P01024 749-1663, site-specifically biotinylated with EZ-link Maleimide-PEG2-biotin); test: SPR
[10] = biological target: T2, site-specifically biotinylated C3b; test: SPR; remark: listed apart in the source
[11] = biological target: T2, site-specifically biotinylated C3b; test: SPR; remark: listed apart in the source
[12] = biological target: T2, site-specifically biotinylated C3b; test: AlphaScreen or HTRF

B23-C5: C5 labeled with NHS-B23 dye
Kd (C3b [1]): 3200 nM

C5: complement component C5, purified protein (Complement Technologies)
effect on B23-C5/C3b LE-SPR signal, protein/peptide competitors (C5/C3b interaction; 250 nM B23-C5, 250 nM unlabeled C5, 12 μM TRX-4W9A or 65 μM compstatin peptide): reduces the B23-C5 specific LE-SPR signal
reduction of specific binding of B23-C5 to C3b (C5/C3b interaction; 250 nM B23-C5, competitor 250 nM unlabeled C5 or 12 μM TRX-4W9A, HBS-T): ~50%
Kd (C3b [2]): 350 nM

Cc1ccnn1-c1cccc(NC(=O)CC2OC(=O)c3ccccc32)c1 (stereo not shown) [cmp-5, N-(3-(5-methyl-1H-pyrazol-1-yl)phenyl)-2-(3-oxo-1,3-dihydroisobenzofuran-1-yl)acetamide]
EC50 of serum, C5a production [3]: 2.04 % (v/v)
inhibition of MAC deposition in CP ELISA ([4]; 250 μM, 1% (v/v) serum): significant inhibition
MAC deposition relative to control response (CP ELISA) ([4]; 250 μM, 1% (v/v) serum, n=13): 59 ± 2.4%
EC50 of serum, MAC deposition ([4]; fixed 500 μM cmp-5, serum 0–4% (v/v), DMSO control 0.88% (v/v)): 1.43 % (v/v)
effect on C3b deposition, CP ELISA [5]: no effect
effect on B23-C5/C3b interaction, small molecules (C5/C3b interaction; 500 μM compound, 250 nM B23-C5 vs 5% DMSO vehicle): did not affect; also recorded: failed to perturb
effect on C4b deposition, CP ELISA [6]: no effect
effect on B23-TRX-4W9A-specific LE-SPR signal (C3b binding) (compstatin/C3b binding): reduction of specific C3b-binding; also recorded: modest ability to compete
inhibition of the AP (MAC deposition) [7]: significant inhibition
MAC deposition relative to control response (AP ELISA) ([7]; n=5): 73 ± 4.6%
solubility [8]: ~600 µM (≈ 208 µg/mL)

ENLYFQGGSGSGSGICVWQDWGAHRCT (designed binder, labeled with the dye reagent Episentec NHS-B23 (5-fold molar excess)) [B23 dye-labeled TRX-4W9A]
Kd [9]: 790 nM
Kd [10]: 560 nM

ENLYFQGGSGSGSGICVWQDWGAHRCT (designed binder) [thioredoxin-compstatin fusion protein (TRX-4W9A)]
Kd [11]: 770 nM

B1: untagged Ba(1–3) (domain or fragment, human, UniProt P00751 35-220, looked up)
chain: GSCSLEGVEIKGGSFRLLQEGQALEYVCPSGFYPYPVQTRTCRSTGSWSTLKTQDQKTVRKAECRAIHCPRPHDFENGEYWPRSPYYNVSDEISFHCYDGYTLRGSANRTCQVNGRWSGQTAICDNGAGYCSNPGIPIGTRKVGSQYRLEDSVTYHCSRGLTLRGSQRRTCQEGGSWSGTEPSCQD
Kd [12]: 4700 nM
